Assay results: paper PMC3103606 (Chemico-biological interactions, 2011)

Legend:
Format in all cases: biochemical
ALDH3A1 [1] = molecular target: T1, ALDH3A1 (Homo sapiens, UniProt P30838); assay: ALDH3A1 esterase assay; details: read-out: (Esterase assay) IC50; ALDH3A1, 0.8 mM para-nitrophenylacetate, pH 7.5
T1 sequence (P30838 1-453): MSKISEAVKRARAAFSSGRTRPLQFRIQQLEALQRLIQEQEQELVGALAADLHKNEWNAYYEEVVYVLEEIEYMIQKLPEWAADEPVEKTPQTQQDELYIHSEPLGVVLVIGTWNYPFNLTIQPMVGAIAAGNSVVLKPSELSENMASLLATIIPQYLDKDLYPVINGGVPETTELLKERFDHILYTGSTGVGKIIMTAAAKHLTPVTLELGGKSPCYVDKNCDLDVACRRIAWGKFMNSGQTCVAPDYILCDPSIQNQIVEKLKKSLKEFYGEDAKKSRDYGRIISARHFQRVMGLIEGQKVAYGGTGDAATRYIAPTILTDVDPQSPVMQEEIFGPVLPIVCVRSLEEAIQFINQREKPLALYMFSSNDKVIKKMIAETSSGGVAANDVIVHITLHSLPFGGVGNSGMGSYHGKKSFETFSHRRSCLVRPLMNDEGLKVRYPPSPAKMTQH
Outline: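 Reactions used nickel-NTA/Q-sepharose-purified recombinant ALDH3A1 at 180 nM in 25 mM sodium HEPES. Inhibitor was preincubated with enzyme for 2 min, and 0.8 mM para-nitrophenylacetate then started the reaction. para-Nitrophenol formation was read spectrophotometrically at 405 nm (ε 18,000 M−1cm−1).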

ALDH3A1 [2] = molecular target: T1, ALDH3A1; assay: ALDH3A1 dehydrogenase assay; details: read-out: (Dehydrogenase assay) IC50; ALDH3A1, 1 mM benzaldehyde, […] NADP+, pH 7.5
ALDH1A1 = molecular target: T2, ALDH1A1 (Homo sapiens, UniProt P00352); assay: Isoenzyme selectivity: ALDH1A1 dehydrogenase activity; details: 10 μM concentration, aldehyde oxidation
T2 sequence (P00352 1-501): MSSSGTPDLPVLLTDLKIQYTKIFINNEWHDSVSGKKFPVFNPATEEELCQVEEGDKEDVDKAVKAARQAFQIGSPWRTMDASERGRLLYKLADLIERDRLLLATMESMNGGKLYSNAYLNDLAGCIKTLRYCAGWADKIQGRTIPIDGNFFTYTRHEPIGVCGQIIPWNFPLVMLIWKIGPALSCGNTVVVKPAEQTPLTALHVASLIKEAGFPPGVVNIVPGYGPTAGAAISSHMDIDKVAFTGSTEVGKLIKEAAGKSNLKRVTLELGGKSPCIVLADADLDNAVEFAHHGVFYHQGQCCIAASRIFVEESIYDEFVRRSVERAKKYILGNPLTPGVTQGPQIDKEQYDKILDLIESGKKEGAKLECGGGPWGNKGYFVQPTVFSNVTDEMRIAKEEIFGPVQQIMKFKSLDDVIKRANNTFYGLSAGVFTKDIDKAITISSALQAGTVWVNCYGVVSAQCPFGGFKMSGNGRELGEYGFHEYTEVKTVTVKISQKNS

ALDH2 = molecular target: T3, ALDH2 (Homo sapiens, UniProt P05091); assay: Isoenzyme selectivity: ALDH2 dehydrogenase activity; details: 10 μM concentration, aldehyde oxidation
T3 sequence (P05091 18-517): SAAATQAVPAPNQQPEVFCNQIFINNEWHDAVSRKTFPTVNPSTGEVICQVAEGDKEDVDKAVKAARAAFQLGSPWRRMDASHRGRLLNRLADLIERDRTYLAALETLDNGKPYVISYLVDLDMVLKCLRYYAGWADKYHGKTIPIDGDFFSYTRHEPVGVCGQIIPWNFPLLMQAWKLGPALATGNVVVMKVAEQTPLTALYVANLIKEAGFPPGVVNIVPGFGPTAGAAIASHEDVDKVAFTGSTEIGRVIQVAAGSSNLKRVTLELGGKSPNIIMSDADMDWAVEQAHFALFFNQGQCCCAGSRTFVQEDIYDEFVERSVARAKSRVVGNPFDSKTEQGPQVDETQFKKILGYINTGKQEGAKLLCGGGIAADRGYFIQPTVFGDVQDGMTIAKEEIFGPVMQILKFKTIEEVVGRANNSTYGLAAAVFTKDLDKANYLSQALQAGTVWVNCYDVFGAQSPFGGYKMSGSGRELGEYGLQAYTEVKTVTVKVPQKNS

IC50 (ALDH3A1 [1]) | IC50 (ALDH3A1 [2]) | inhibition of ALDH1A1 (ALDH1A1) | inhibition of ALDH2 (ALDH2) | SMILES
2200 nM | 6300 nM | – | – | CCOC(=O)CN1C(=O)C(O)(CC(=O)c2ccncc2)c2ccccc21 (centres unmarked) [CD8]
500 nM | 5000 nM | less than 10% | less than 10% | CC(=O)Nc1ccc(Nc2ccc(S(C)(=O)=O)cc2[N+](=O)[O-])cc1 [CB29]
1000 nM | 1500 nM | – | – | CCSc1nnc2c(n1)OC(C(=O)c1ccc(OC)cc1)Nc1ccccc1-2 (centres unmarked) [CD5]
